High-throughput results as filed in PubChem BioAssay.
A selection: hits, their analogues and other compounds. The true share with any hit is near 3.8%.
Kir21 block: Kir2.1 (mouse) channel inhibition; B-score at 10 µM; HEK293-Kir2.1, FluxOR thallium flux fluorescence; hits give low values; P35561; AID 1672; 310,000 tested, 0.85% active;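 active = fluorescence ratio B-score at or below minus 3 SD of library scores, with starting-brightness B-score within 2 SD, cut at about -4.2 in these data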;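 note: channel flux triggered by added potassium and thallium sulfate stimulus; B-score of peak minus minimum fluorescence over baseline after thallium stimulus; more negative B-score means stronger Kir2.1 block with less thallium influx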
KCNQ1 pot: potentiators or activators of human KCNQ1 potassium channel; P51787; CHO-K1 KCNQ1, thallium flux FluxOR fluorescence; hits give high values; B-score at 10 µM; 310,000 tested, 0.35% active; AID 2648;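 active = fluorescence ratio B-score, a plate-corrected score, at least three library SD, with initial intensity B-score within 5 SD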
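Test system: CHO-K1 cells stably expressing KCNQ1 / Medium: assay buffer / Also added: depolarizing K+/Tl+ stimulus, K2SO4 and Tl2SO4 each 12.5 mM in 5x stock / Incubation: 90 min dye loading and 20 min compound exposure, both at room temperature / Signal: thallium influx via FluxOR fluorescence, kinetic imaging / Evaluation: B score of baseline-normalized fluorescence ratio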
KCNK9 block: inhibitors of human KCNK9 two-pore domain potassium channel; Q9NPC2; HEK293 KCNK9, FluxOR thallium flux fluorescence; hits give low values; B-score at 10 µM; 310,000 tested, 1.2% active;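 active = ratio B-score over 3 SD below the library mean, with starting fluorescence within 5 SD of its mean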;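 note: negative B-score means less thallium flux so channel inhibition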
KCNK3 inh: human KCNK3 channel inhibition, primary screen. O14649. CHO-KCNK3 thallium flux, FluxOR fluorescence; hits give low values. B-score at 10 µM. 340,000 tested, 0.84% active;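 active = B-score under library mean minus 4 SD, starting fluorescence ratio at most library mean plus 5 SD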;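 note: more negative B-score means stronger inhibition of thallium flux through KCNK3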
KCNQ1 inh: inhibitors of human KCNQ1 potassium channel; B-score at 10 µM; AID 2642; P51787; 310,000 tested, 1.3% active; CHO-K1 KCNQ1, FluxOR thallium flux fluorescence; hits give high values;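 active = compounds whose thallium flux B-score, printed positive for inhibition, exceeds three library SD while starting fluorescence stays within three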;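 note: channel opened by potassium depolarization with thallium stimulus after 20 min compound exposure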
hERG rescue: shields human hERG channel from block by proarrhythmic agents; Q12809; CHO-hERG, FluxOR thallium flux, dofetilide IC70 present; activation (rescue from dofetilide block), less the hit threshold, % at 10 µM; 310,000 tested, 0.51% active; AID 1511;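 active = activation above the mean of controls blocked by dofetilide plus 5 SD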;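 note: thallium influx through hERG after potassium depolarization seen as dye fluorescence rise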
KCNQ1 block val: reconfirmed blocker of the human KCNQ1 potassium channel. 1,600 tested, 93% active. inhibition, % at 10 µM. KCNQ1 cell line, FluxOR thallium flux fluorescence. shares compounds with KCNQ1 inh;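 active = primary screen active, with duplicate mean exceeding buffer control mean plus 3 SD of buffer wells, cut at about 28% in these data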;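 note: 0% = buffer control ratio and 100% = XE991 inhibitor control ratio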
CHO Tl flux: KCNQ1 inhibitor counter-screen hit in parental CHO cells | AID 588366 | 1,600 tested, 21% active | shares compounds with KCNQ1 inh | fluorescence ratio (Tl flux) at 10 µM | parental CHO-K1, FluxOR thallium flux fluorescence ratio; hits give low values; zero means no signal rise above baseline;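 active = mean of duplicate thallium-flux fluorescence ratios in parental host cells more than 5 SD below the buffer control mean, cut at about 0.38 in these data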;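 note: ratio is peak minus minimum fluorescence divided by baseline fluorescence; actives read low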
KCNQ1 ephys val: confirmation of human KCNQ1 potassium channel inhibitors by electrophysiology | shares compounds with KCNQ1 inh | KCNQ1-CHO cells, automated patch clamp current | calls only at 10 µM | 490 tested, 20% active | AID 624120;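 active = KCNQ1 current drop exceeding 3 SD of negative control wells, seen in both duplicate runs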;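 note: steady state current during a 2 s step from -80 to +40 mV; negative values mean current inhibition and positive values mean potentiation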
KCNQ2 spec: rat KCNQ2 inhibition in KCNQ1 inhibitor specificity screen; KCNQ2 cells, FluxOR thallium flux fluorescence; shares compounds with KCNQ1 inh; inhibition, % at 10 µM; 1,600 tested, 71% active;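 active = mean percent inhibition of the KCNQ2 thallium signal more than 5 SD above the buffer-only control wells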;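 note: KCNQ2 expressed in CHO cells; 0% = buffer control wells and 100% = XE-991 inhibitor control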
KCNQ1 KCNE1 spec: KCNQ1 inhibitor that also blocks human KCNQ1/KCNE1 channel. inhibition, % at 10 µM. 1,600 tested, 77% active. KCNQ1/KCNE1 cells, FluxOR thallium flux fluorescence. shares compounds with KCNQ1 inh;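 active = mean percent inhibition of duplicate wells above the buffer-only control mean plus 3 SD of those controls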;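 note: 0% = buffer only wells and 100% = XE-991 inhibitor control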
Target sequence (P51787 whole entry, looked up): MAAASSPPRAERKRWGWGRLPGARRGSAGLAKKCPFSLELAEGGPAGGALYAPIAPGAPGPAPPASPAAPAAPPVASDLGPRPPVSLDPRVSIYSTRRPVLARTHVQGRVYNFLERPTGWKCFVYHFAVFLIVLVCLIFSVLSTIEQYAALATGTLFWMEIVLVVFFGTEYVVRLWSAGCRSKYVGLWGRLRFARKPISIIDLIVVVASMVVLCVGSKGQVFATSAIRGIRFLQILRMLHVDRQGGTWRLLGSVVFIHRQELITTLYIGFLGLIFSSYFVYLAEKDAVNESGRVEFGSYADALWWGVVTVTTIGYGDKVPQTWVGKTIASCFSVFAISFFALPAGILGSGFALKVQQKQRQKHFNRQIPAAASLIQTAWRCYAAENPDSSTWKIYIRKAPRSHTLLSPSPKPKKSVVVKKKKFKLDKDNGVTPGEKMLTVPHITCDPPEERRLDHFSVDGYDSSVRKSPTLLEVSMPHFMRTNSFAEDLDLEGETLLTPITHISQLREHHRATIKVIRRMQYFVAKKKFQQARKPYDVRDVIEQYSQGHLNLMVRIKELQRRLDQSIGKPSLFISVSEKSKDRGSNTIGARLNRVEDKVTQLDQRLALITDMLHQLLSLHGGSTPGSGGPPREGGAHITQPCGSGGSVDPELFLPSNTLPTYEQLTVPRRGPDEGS
KCNK9 inh conf: confirmation of human KCNK9 potassium channel inhibitors. HEK293 KCNK9 cells, FluxOR thallium flux fluorescence. 4,900 tested, 43% active. shares compounds with KCNK9 block. inhibition, % at 10 µM;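 active = thallium signal inhibited by more than 5 SD of the compound-free buffer control wells, on both duplicate plates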;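 note: 0% = assay buffer control wells without compound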
Kir21 sel: tests whether KCNK9 modulators also affect mouse Kir2.1. Kir2.1 cells, FluxOR thallium flux fluorescence. AID 492993. shares compounds with KCNK9 block. inhibition, % at 10 µM. 4,900 tested, 4% active;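 active = thallium signal drop more than 5 SD beyond the mean of the no-compound control wells, seen in both duplicate plates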;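 note: signal is fluorescence rise after thallium addition divided by baseline fluorescence; plate controls were assay buffer only for no effect and full block by chlorpromazine control for full effect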
HEK293 Tl ctr: second counter-screen for KCNK9 modulators: effect in non-induced cells | shares compounds with KCNK9 block | non-induced KCNK9-HEK293, FluxOR thallium flux | inhibition, % at 10 µM | 4,900 tested, 40% active | AID 492997;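 active = thallium signal drop beyond 5 SD of the untreated control mean, on both duplicate plates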;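 note: plate controls were buffer only IC0 wells for no effect and SID17386958 at its maximal inhibitory level for full effect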
An asterisk follows results filed as active; i = inactive; / = no result given; + = active, no number.

SMILES | Kir21 block | KCNQ1 pot | KCNK9 block | KCNK3 inh | KCNQ1 inh | hERG rescue | KCNQ1 block val | CHO Tl flux | KCNQ2 spec | KCNQ1 KCNE1 spec | others
CC(C)(C)c1ccc(S(=O)(=O)/N=C2\C=C(NS(=O)(=O)c3ccccc3)C(=O)c3ccccc32)cc1 | -1.9 | i | -7* | i | 8* | -25 | 70* | 0.44 | 77%* | 142%*
Cc1ccccc1Nc1nc(NCc2ccco2)c2ccccc2n1 | -13* | i | -12* | -14* | 14* | -25 | 162* | 0.37* | 115%* | + | KCNK9 inh conf=54%*;Kir21 sel=85%*;HEK293 Tl ctr=40%*
CC1CC(C)CN(C(=O)c2ccc(S(=O)(=O)N3CC(C)CC(C)C3)cc2)C1 (configuration not stated) | -0.82 | i | i | i | i | -6 | / | / | / | / | KCNK9 inh conf=i;Kir21 sel=i;HEK293 Tl ctr=i
CN(C)S(=O)(=O)c1ccc(N2CCCC2)c(C(=O)NCC2COc3ccccc3O2)c1 (configuration not stated) | 0.58 | i | i | i | i | -16 | / | / | / | / | KCNK9 inh conf=i;Kir21 sel=i;HEK293 Tl ctr=i
COc1ccc(O)c(C(=O)c2cc(C(=O)NCCc3ccccc3)c(=O)n(CCc3ccccc3)c2)c1 | -0.02 | i | i | i | i | -6 | / | / | / | / | KCNK9 inh conf=i;Kir21 sel=i;HEK293 Tl ctr=i
Cc1cc(C)n(-c2nc(SCCN(C)C)c3c4c(sc3n2)CCCC4)n1 | -8* | i | -9.8* | i | 14* | -32 | 88* | 0.4 | 109%* | 112%* | KCNK9 inh conf=44%*;Kir21 sel=44%*;HEK293 Tl ctr=28%*
Cc1ccccc1C(=O)Nc1ccccc1NC(=O)c1ccccc1Br | -1 | i | i | i | i | -10 | / | / | / | /
CC1=C(C(=O)Nc2ccccc2C(=O)NCCCOC(C)C)SCCO1 | -0.65 | i | i | i | i | -5 | / | / | / | /
COc1ccccc1CCNC(=O)c1cc(COc2cccc(C(F)(F)F)c2)on1 | -0.01 | i | i | i | 7* | -2 | 100* | 0.45 | 88%* | 98%* | KCNQ1 ephys val=i;KCNK9 inh conf=i;Kir21 sel=i;HEK293 Tl ctr=i
COc1ccc(-c2cc(C(=O)N3CCCc4ccccc43)no2)cc1 | 0.02 | i | i | i | i | -11 | / | / | / | /
CCn1c(=O)c(CCC(=O)N2CCN(c3ccccn3)CC2)c(C)c2c(C)nn(-c3ccccc3)c21 | 0 | i | i | i | 7* | -10 | 48* | 0.44 | 93%* | 80%*
COc1cc2ccccc2cc1C(=O)Nc1ccccc1N1CCCC1 | -0.48 | i | -9* | i | 20* | -14 | 99* | 0.46 | 82%* | 110%* | KCNQ1 ephys val=i;KCNK9 inh conf=35%*;Kir21 sel=i;HEK293 Tl ctr=34%*
CC1(C)Cc2ccccc2C(N/N=C/c2ccc(Cl)cc2)=N1 | -0.03 | i | i | i | i | -12 | / | / | / | / | KCNK9 inh conf=i;Kir21 sel=i;HEK293 Tl ctr=i
O=C(Nc1ccc(F)cc1)C(NC1CCCCC1)c1ccccc1 (configuration not stated) | 0.03 | i | i | i | 7* | -5 | 76* | 0.48 | 65%* | 105%*
Cc1cccc(N2CCN(C(=O)C(Cc3ccccc3)n3cccc3)CC2)c1C (configuration not stated) | -1.7 | i | -9.8* | i | 9* | -13 | 140* | 0.31* | 126%* | + | KCNK9 inh conf=49%*;Kir21 sel=i;HEK293 Tl ctr=36%*
CC(C)(C)NCC(O)(c1ccc(Cl)cc1)c1ccc(Cl)cc1 | -3 | i | i | i | i | -3 | / | / | / | /
CCCSc1nnc(NC(=O)Nc2ccc(F)cc2)s1 | -1.4 | i | i | i | 8* | -7 | 50* | 0.5 | 60%* | 37%*
COc1ccc(S(=O)(=O)N2CCN(c3cccc(C)c3C)CC2)cc1 | 1.4 | i | i | i | 9* | -9 | + | 0.35* | i | i | KCNK9 inh conf=i;Kir21 sel=i;HEK293 Tl ctr=i
CC(C)OC(=O)c1cn(-c2ccccc2)nc1-c1ccc2c(c1)OCCO2 | 0.01 | i | i | i | i | -14 | / | / | / | / | KCNK9 inh conf=i;Kir21 sel=i;HEK293 Tl ctr=i
c1csc(-c2nnc(NC3CCCCC3)c3ccccc23)c1 | 0.67 | i | i | i | 10* | -19 | 52* | 0.55 | 69%* | 51%*
Clc1ccc(-c2cc3ccccc3nc2N2CCOCC2)cc1 | 1 | i | i | i | 11* | -14 | 130* | 0.47 | 98%* | 182%* | KCNK9 inh conf=i;Kir21 sel=i;HEK293 Tl ctr=28%*
O=C(Nc1ccccc1Cl)c1sccc1-c1ccccc1 | -0.1 | i | -9.7* | i | 6* | -5 | + | 0.35* | i | i | KCNK9 inh conf=34%*;Kir21 sel=i;HEK293 Tl ctr=30%*
CCOC(=O)Cn1cnc2scc(-c3ccc(C)c(C)c3)c2c1=O | 0.97 | i | i | i | i | -6 | / | / | / | / | KCNK9 inh conf=i;Kir21 sel=i;HEK293 Tl ctr=i
CC1(C)CC(=O)c2cc(OCC(=O)N3CCN(c4ccccc4F)CC3)ccc2O1 | -0.22 | i | i | i | i | -9 | / | / | / | /
O=C(Cn1cc(S(=O)(=O)Cc2cccc([N+](=O)[O-])c2)c2ccccc21)N1CCOCC1 | -0.08 | i | i | i | i | -6 | / | / | / | /
Cc1ccc(SCCNC(=S)Nc2ccc(C)c(C)c2)cc1 | -0.5 | i | i | i | 8* | -17 | 100* | 0.45 | i | 98%* | KCNQ1 ephys val=i;KCNK9 inh conf=i;Kir21 sel=i;HEK293 Tl ctr=i
O=C(NNc1c2ccccc2nc2ccccc12)C12CC3CC(CC(C3)C1)C2 | 1 | i | i | i | i | 0 | / | / | / | /
Cc1ccc(S(=O)(=O)N2CCN(Cc3ccccc3C(F)(F)F)CC2)cc1 | -0.82 | i | i | i | 10* | -12 | 85* | 0.41 | 94%* | 94%* | KCNK9 inh conf=i;Kir21 sel=i;HEK293 Tl ctr=i
Cc1cc(C(=O)Cn2nc(C(=O)O)c3ccccc3c2=O)c(C)n1-c1cccc(C(F)(F)F)c1 | 0.45 | i | i | i | i | -8 | / | / | / | / | KCNK9 inh conf=i;Kir21 sel=i;HEK293 Tl ctr=i
